Assay results reported in ChEMBL document CHEMBL4765376, “Discovery of an Orally Available Diazabicyclooctane Inhibitor (ETX0282) of Class A, C, and D Serine β-Lactamases” (J Med Chem, 2020).
Converted amounts (≈) assume the structure as drawn. The source made the active and inactive calls. The rule behind the calls is not given here.

Key:
[1] = Oral bioavailability in Sprague-Dawley rat at 10 mg/kg by LC/MS/MS analysis; format: ADME, organism-based; details: in vivo
Outline: (§1)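 Jugular vein-cannulated male Sprague Dawley rats (180–200 g, n = 3/route). Intravenous arm: active acid at 10 mg/kg in 0.9% saline, plasma sampled 0.08–8 h. Oral arm: prodrug at a dose equivalent to 10 mg/kg acid in 25:75 PEG 400/WFI, plasma sampled 0.25–24 h. Levels by LC/MS/MS; F = (AUCpo/AUCiv) × 100.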

[2] = Toxicity in rat assessed as adverse effect at 400 to 500 mg/kg, po measured for 14 days; format: organism-based; details: in vivo, 336 h, dose 400-500 mg/kg, time 14 day
Outline: (§2)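 Fourteen-day GLP toxicology study with daily oral administration; NOAEL determined.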

[3] = Cmax in Sprague-Dawley rat at 11.6 mg/kg, po by LC/MS/MS analysis; format: ADME, organism-based; set-up: route oral, dose 11.6 mg/kg; details: in vivo
[4] = Drug metabolism assessed as diamine metabolite formation
Escherichia coli [5] = assay: Synergistic antibacterial activity against multidrug-resistant Escherichia coli ARC 2687 infected in CD-1 mouse model of neutropenic thigh infection assessed as reduction in colony forming unit in presence of cefpodoxime at 10 to 100 mg/kg, po administered every 6 hrs interval; format: functional, organism-based; details: dose 10-100 mg/kg
Outline: (§3)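 Female CD-1 mice (20–22 g, 3/arm) made neutropenic with ip cyclophosphamide, 150 mg/kg on day −4 and 100 mg/kg on day −1. Each thigh received an im inoculum of 5.5 × 10^6–1.6 × 10^7 CFU from saline suspension (OD625 0.1, diluted). Dosing began 2 h post-infection, q6h. Oral agents were given in 0.5% HPMC/0.1% Tween 80; meropenem was given sc in water. Thighs were taken at 24 h, homogenized and plated on TSA (35 °C overnight) for CFU counts.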

Escherichia coli [6] = assay: Synergistic antibacterial activity against multidrug-resistant Escherichia coli ARC 2687 infected in CD-1 mouse model of neutropenic thigh infection assessed as reduction in colony forming unit in presence of cefpodoxime at 50 to 100 mg/kg, po administered every 6 hrs interval; format: functional; details: dose 50-100 mg/kg; outline: as §3
[7] = Half-life in Sprague-Dawley rat at 11.6 mg/kg, po by LC/MS/MS analysis; format: ADME, organism-based; details: in vivo
[8] = Oral bioavailability in Sprague-Dawley rat at 11.6 mg/kg by LC/MS/MS analysis; format: ADME, organism-based; details: in vivo; outline: as §1
[9] = AUC in Sprague-Dawley rat at 11.6 mg/kg, po by LC/MS/MS analysis; format: ADME, organism-based; set-up: dose 11.6 mg/kg; details: in vivo
[10] = Toxicity in dog assessed as adverse effect at 400 to 500 mg/kg, po measured for 14 days; format: organism-based, Canis lupus familiaris; details: in vivo, 336 h, dose 400-500 mg/kg, time 14 day; outline: as §2
Klebsiella pneumoniae [11] = assay: Antibacterial activity against Klebsiella pneumoniae ARC 6107 carbapenem resistant clinical isolates assessed as reduction in bacterial growth by CLSI based broth dilution method; format: functional
Outline: (§4)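 Broth microdilution per CLSI in cation-adjusted Mueller–Hinton broth against drug-resistant clinical isolates; MIC read as the lowest concentration preventing bacterial growth.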

Klebsiella oxytoca [12] = assay: Synergistic antibacterial activity against Klebsiella oxytoca ARC 5389 carbapenem resistant clinical isolates assessed as MIC for cefpodoxime antibacterial activity by CLSI based broth dilution method (Rvb > 64 ug/ml); format: functional
Enterobacter cloacae [13] = assay: Antibacterial activity against Enterobacter cloacae ARC 6055 drug resistant clinical isolates assessed as reduction in bacterial growth by CLSI based broth dilution method; format: functional; outline: as §4
[14] = AUC in Sprague-Dawley rat at 10 mg/kg, iv by LC/MS/MS analysis; format: ADME, organism-based; set-up: dose 10 mg/kg; details: in vivo
Outline: (§5)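 Jugular vein-cannulated male Sprague Dawley rats, 180–200 g, n = 3, given 10 mg/kg iv in 0.9% saline. Formulation pH checked at 4–7. […] Half-life taken from linear regression of the semilog concentration–time plot.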

Klebsiella pneumoniae [15] = assay: Antibacterial activity against Klebsiella pneumoniae ARC 6088 carbapenem-resistant clinical isolates assessed as reduction in bacterial growth by CLSI based broth dilution method; format: functional; outline: as §4
Escherichia coli [16] = assay: Synergistic antibacterial activity against Escherichia coli ARC 6059 drug resistant clinical isolates assessed as MIC for cefpodoxime antibacterial activity by CLSI based broth dilution method (Rvb > 64 ug/ml); format: functional
[17] = Inhibition of bacterial TEM-1 assessed as equilibrium constant using nitrocefin as chromogenic substrate by absorbance plate reader analysis
Enterobacter cloacae [18] = assay: Synergistic antibacterial activity against Enterobacter cloacae ARC 6049 drug resistant clinical isolates assessed as MIC for cefpodoxime antibacterial activity by CLSI based broth dilution method (Rvb > 64 ug/ml); format: functional
[19] = Cmax in Sprague-Dawley rat at 10 mg/kg, iv by LC/MS/MS analysis; format: ADME, organism-based; set-up: route intravenous, dose 10 mg/kg; details: in vivo; outline: as §5
Enterobacter cloacae [20] = assay: Synergistic antibacterial activity against Enterobacter cloacae ARC 6055 drug resistant clinical isolates assessed as MIC for cefpodoxime antibacterial activity by CLSI based broth dilution method (Rvb > 64 ug/ml); format: functional
Klebsiella pneumoniae [21] = assay: Synergistic antibacterial activity against Klebsiella pneumoniae ARC 6088 carbapenem resistant clinical isolates assessed as MIC for cefpodoxime antibacterial activity by CLSI based broth dilution method (Rvb > 64 ug/ml); format: functional
[22] = Protein binding in Sprague-Dawley rat plasma assessed as fraction unbound at 5 to 100 uM; format: ADME, cell-free; details: dose 5-100 µM
Outline: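 Rat plasma protein binding reported as mean percent unbound across 5–100 μM.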

Escherichia coli [23] = assay: Antibacterial activity against Escherichia coli ARC 2687 drug resistant clinical isolates assessed as reduction in bacterial growth by CLSI based broth dilution method; format: functional; outline: as §4
[24] = Drug excretion in Sprague-Dawley rat urine assessed as unchanged drug at 10 mg/kg, iv by LC/MS/MS analysis; format: ADME, organism-based; details: read-out: Drug excretion
Outline: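 Male Sprague Dawley rats, 10 mg/kg iv in 0.9% saline, n = 3. Urine assayed for unchanged parent drug, reported as percent of the administered iv dose.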

Escherichia coli [25] = assay: Antibacterial activity against Escherichia coli ARC 6059 drug resistant clinical isolates assessed as reduction in bacterial growth by CLSI based broth dilution method; format: functional; outline: as §4
Klebsiella pneumoniae [26] = assay: Antibacterial activity against Klebsiella pneumoniae ARC 6082 drug resistant clinical isolates assessed as reduction in bacterial growth by CLSI based broth dilution method; format: functional; outline: as §4
Escherichia coli [27] = assay: Antibacterial activity against Escherichia coli ARC 6064 drug resistant clinical isolates assessed as reduction in bacterial growth by CLSI based broth dilution method; format: functional; outline: as §4
Klebsiella pneumoniae [28] = assay: Antibacterial activity against Klebsiella pneumoniae ARC 6098 drug resistant clinical isolates assessed as reduction in bacterial growth by CLSI based broth dilution method; format: functional; outline: as §4
Escherichia coli [29] = assay: Antibacterial activity against Escherichia coli ARC 6077 drug resistant clinical isolates assessed as reduction in bacterial growth by CLSI based broth dilution method; format: functional; outline: as §4
Escherichia coli [30] = assay: Antibacterial activity against Escherichia coli ARC 6078 drug resistant clinical isolates assessed as reduction in bacterial growth by CLSI based broth dilution method; format: functional; outline: as §4
Escherichia coli [31] = assay: Synergistic antibacterial activity against Escherichia coli ARC 6078 drug resistant clinical isolates assessed as MIC for cefpodoxime antibacterial activity by CLSI based broth dilution method (Rvb > 64 ug/ml); format: functional
[32] = Renal clearance in Sprague-Dawley rat at 10 mg/kg, iv by LC/MS/MS analysis; format: ADME, organism-based; details: in vivo; outline: as §5
[33] = Clearance in Sprague-Dawley rat at 10 mg/kg, iv by LC/MS/MS analysis; format: ADME, organism-based; details: in vivo; outline: as §5
Klebsiella pneumoniae [34] = assay: Synergistic antibacterial activity against Klebsiella pneumoniae ARC 6098 drug resistant clinical isolates assessed as MIC for cefpodoxime antibacterial activity by CLSI based broth dilution method (Rvb > 64 ug/ml); format: functional
Citrobacter freundii [35] = assay: Antibacterial activity against Citrobacter freundii ARC 3518 carbapenem resistant clinical isolates assessed as reduction in bacterial growth by CLSI based broth dilution method; format: functional; outline: as §4
Escherichia coli [36] = assay: Synergistic antibacterial activity against Escherichia coli ARC 6064 drug resistant clinical isolates assessed as MIC for cefpodoxime antibacterial activity by CLSI based broth dilution method (Rvb > 64 ug/ml); format: functional
Escherichia coli [37] = assay: Synergistic antibacterial activity against Escherichia coli ARC 6077 drug resistant clinical isolates assessed as MIC for cefpodoxime antibacterial activity by CLSI based broth dilution method (Rvb > 64 ug/ml); format: functional
[38] = Volume of distribution at steady state in Sprague-Dawley rat at 10 mg/kg, iv by LC/MS/MS analysis; format: ADME, organism-based; details: in vivo, read-out: Vdss; outline: as §5
Enterobacter cloacae [39] = assay: Antibacterial activity against Enterobacter cloacae ARC 6049 drug resistant clinical isolates assessed as reduction in bacterial growth by CLSI based broth dilution method; format: functional; outline: as §4
Klebsiella oxytoca [40] = assay: Antibacterial activity against Klebsiella oxytoca ARC 5389 carbapenem resistant clinical isolates assessed as reduction in bacterial growth by CLSI based broth dilution method; format: functional; outline: as §4
Klebsiella pneumoniae [41] = assay: Synergistic antibacterial activity against Klebsiella pneumoniae ARC 6107 carbapenem resistant clinical isolates assessed as MIC for cefpodoxime antibacterial activity by CLSI based broth dilution method (Rvb > 64 ug/ml); format: functional
Klebsiella pneumoniae [42] = assay: Synergistic antibacterial activity against Klebsiella pneumoniae ARC 6082 drug resistant clinical isolates assessed as MIC for cefpodoxime antibacterial activity by CLSI based broth dilution method (Rvb > 64 ug/ml); format: functional
[43] = Half-life in Sprague-Dawley rat at 10 mg/kg, iv by LC/MS/MS analysis; format: ADME, organism-based; details: in vivo; outline: as §5
Citrobacter freundii [44] = assay: Synergistic antibacterial activity against Citrobacter freundii ARC 3518 carbapenem resistant clinical isolates assessed as MIC for cefpodoxime antibacterial activity by CLSI based broth dilution method (Rvb > 64 ug/ml); format: functional
Escherichia coli [45] = assay: In vivo antibacterial activity against multidrug-resistant Escherichia coli ARC 2687 infected in CD-1 mouse model of neutropenic thigh infection assessed as colony forming unit at 600 mg/kg, sc administered at 6 hrs interval relative to pretreatment; format: functional; outline: as §3

CC1=C[C@@H](C(N)=O)N2C[C@@H]1N(O[C@H](F)C(=O)OC(C)C)C2=O
bioavailability [1]: 98%
Activity [2]: Non-Toxic
Cmax [3]: 5800 ng/mL
Drug metabolism [4]: Metabolite detected
Activity (Escherichia coli [5]): Active
Activity (Escherichia coli [6]): 1.11 log10CFU/g
half-life [7]: 66 min
bioavailability [8]: 98%
AUC [9]: 7040 ng·h/mL
Activity [10]: Non-Toxic

CC1=C[C@H](C(N)=O)N2C[C@@H]1N(O[C@H](F)C(=O)O)C2=O
MIC (Klebsiella pneumoniae [11]): 4 µg/mL (≈ 14.6 µM)
MIC (Klebsiella oxytoca [12]): 0.5 µg/mL
MIC (Enterobacter cloacae [13]): 1 µg/mL (≈ 3.66 µM)
AUC [14]: 7190 ng·h/mL
MIC (Klebsiella pneumoniae [15]): 16 µg/mL (≈ 58.6 µM)
MIC (Escherichia coli [16]): 0.125 µg/mL
Ki [17]: 0.34 nM
Drug metabolism [4]: Metabolite detected
MIC (Enterobacter cloacae [18]): 0.125 µg/mL
Cmax [19]: 17500 ng/mL
MIC (Enterobacter cloacae [20]): 0.125 µg/mL
MIC (Klebsiella pneumoniae [21]): 0.125 µg/mL
fraction unbound [22]: 91%
MIC (Escherichia coli [23]): 0.5 µg/mL (≈ 1.83 µM)
dose excreted [24]: 60%
MIC (Escherichia coli [25]): 16 µg/mL (≈ 58.6 µM)
MIC (Klebsiella pneumoniae [26]): 64 µg/mL (≈ 234 µM)
MIC (Escherichia coli [27]): 8 µg/mL (≈ 29.3 µM)
MIC (Klebsiella pneumoniae [28]): 16 µg/mL (≈ 58.6 µM)
MIC (Escherichia coli [29]): 4 µg/mL (≈ 14.6 µM)
MIC (Escherichia coli [30]): 0.25 µg/mL (≈ 0.915 µM)
MIC (Escherichia coli [31]): 0.25 µg/mL
CL renal [32]: 13.4 mL/min/kg
clearance [33]: 23.1 mL/min/kg
MIC (Klebsiella pneumoniae [34]): 0.125 µg/mL
MIC (Citrobacter freundii [35]): 0.25 µg/mL (≈ 0.915 µM)
MIC (Escherichia coli [36]): 0.5 µg/mL
MIC (Escherichia coli [37]): 0.125 µg/mL
Vd [38]: 0.7 L/kg
MIC (Enterobacter cloacae [39]): 1 µg/mL (≈ 3.66 µM)
MIC (Klebsiella oxytoca [40]): 16 µg/mL (≈ 58.6 µM)
MIC (Klebsiella pneumoniae [41]): 0.25 µg/mL
MIC (Klebsiella pneumoniae [42]): 0.125 µg/mL
half-life [43]: 24 min
MIC (Citrobacter freundii [44]): 0.13 µg/mL

C[C@@H](O)[C@H]1C(=O)N2C(C(=O)O)=C(S[C@@H]3CN[C@H](C(=O)N(C)C)C3)[C@H](C)[C@H]12 [MEROPENEM]
Activity (Escherichia coli [45]): -1.46 log10CFU/g
